Source: PubChem (several laboratories)
The list is not random: actives were taken first. Their share in the collection is about 2.2%.
Granule exo inh: blocks lytic granule exocytosis | 360,000 tested, 0.66% active | inhibition, % at 10 µM | TALL-104 LAMP-1 surface exposure, flow cytometry; cells stimulated with thapsigargin and PMA;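 active = inhibition above about 55%, limit read from the data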
ARFGAP1 inh: inhibits rat ARF GTPase activating protein 1. Q62848. Arfgap1-stimulated ARF1 GTP hydrolysis, GDP FP detection. inhibition, % at 16.5 µM. 360,000 tested, 0.26% active. AID 651572;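 active = inhibition above a per-plate limit, mean inhibition of low control wells plus 3 SD, cut at about 25% in these data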;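 also: 0% = DMSO wells with enzyme and 100% = wells lacking Arfgap1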
Target sequence (Q62848 1-136 limits assumed): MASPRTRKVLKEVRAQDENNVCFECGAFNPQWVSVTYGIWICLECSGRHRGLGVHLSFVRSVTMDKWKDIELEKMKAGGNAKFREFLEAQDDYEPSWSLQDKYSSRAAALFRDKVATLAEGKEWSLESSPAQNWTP
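System: truncated rat Arfgap1 GAP domain / Benchmarks: high control wells lacking Arfgap1, low control full reaction with DMSO / Times: compound-enzyme preincubation 20 min, reaction 120 min, detection 60 min, 25 °C / Repeats: one replicate per compound / Also added: human ARF1(Δ1-17)-GTP substrate / Measured by: Tracer-displacement fluorescence polarization with EDTA stop, 620/688 nm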
CendR NRP1 mod: alters CendR peptide binding to human NRP-1; AID 602438; 360,000 tested, 0.85% active; FAM-RPARPAR peptide binding to NRP-1, fluorescence polarization; inhibition, % at 25 µM; O14786;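 active = inhibition or corrected inhibition above about 18%, plus a signal ratio from 0.5 to 1.5, limit read from the data, passing the limit was not always enough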
V-ATPase pHluor: yeast V-ATPase proton transport regulation by pHLuorin | S. cerevisiae, pHLuorin cytosolic pH fluorescence | 350,000 tested, 0.37% active | response, % at 10 µM; in the data active = response mostly above about 7.3%, no sharp cut-off; inactive = mostly below about 5.4%; also: actives read high
ASAP1 GAP inh: ASAP1 ArfGAP inhibition | 360,000 tested, 0.19% active | ASAP1-stimulated ARF1 GTP hydrolysis, GDP FP detection | inhibition, % at 16.5 µM | Q9ULH1; in the data active = inhibition above about 25%;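 also: 0% = vehicle with enzyme and substrate and 100% = no enzyme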
Target sequence (Q9ULH1 325-724 limits assumed): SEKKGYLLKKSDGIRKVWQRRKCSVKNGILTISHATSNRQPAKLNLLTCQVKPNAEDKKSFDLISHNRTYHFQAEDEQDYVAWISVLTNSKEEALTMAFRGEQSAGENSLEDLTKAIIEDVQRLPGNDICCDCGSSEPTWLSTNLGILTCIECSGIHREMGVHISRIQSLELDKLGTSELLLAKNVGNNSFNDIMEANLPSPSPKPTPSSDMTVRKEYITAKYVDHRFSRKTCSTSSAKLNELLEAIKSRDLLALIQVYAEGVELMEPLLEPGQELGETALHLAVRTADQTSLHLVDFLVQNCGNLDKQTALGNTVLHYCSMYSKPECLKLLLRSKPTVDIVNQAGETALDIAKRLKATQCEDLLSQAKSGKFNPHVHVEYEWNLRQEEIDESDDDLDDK
V-ATPase pH SP: modulates yeast V-ATPase proton transport. 980 tested, 2% active. S. cerevisiae pHLuorin cytosolic pH. response, % at 10 µM. shares compounds with V-ATPase pHluor; in the data active = response above about 24%;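 also: plate controls were vehicle wells for no effect and positive control wells for full effect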
* hit, by the source's call; nt = not tested or not shown.

SMILES | Granule exo inh | ARFGAP1 inh | CendR NRP1 mod | V-ATPase pHluor | ASAP1 GAP inh | V-ATPase pH SP
COc1ccc(CCNC(=O)CSc2nnc(-c3cccc(C)c3)o2)cc1OC | -1 | 6 | -4 | 0 | -3 | nt
CN1CCN(CCC(=O)N2c3ccccc3Sc3ccc(C(F)(F)F)cc32)CC1 | 3 | -17 | -7 | -1 | -2 | nt
O=C(Cc1ccc(NC(=O)C2CCN(C(=O)C3CCCC3)CC2)cc1)Nc1cccc(C(=O)N2CCCC2)c1 | nt | 1 | nt | nt | 4 | nt
O=C(c1ccco1)N1CCN(c2ncnc3c2nnn3Cc2ccccc2Cl)CC1 | -4 | 1 | 16 | 10* | -8 | 0
Cc1ccc2[nH]c(=O)c(CN(Cc3ccccc3Cl)C(=O)N3CCOCC3)cc2c1 | 0 | -4 | 8 | 16* | 9 | -3
O=C1C2C3C=CC(C3)C2C(=O)N1c1nccs1 (centres undefined) | 0 | -3 | -13 | 9.4* | 12 | 1
O=[N+]([O-])c1cc([N+](=O)[O-])c(N2CCCCCC2)cc1NCCO | -5 | -1 | 1 | 8.3* | -12 | -1
O=C(NCCCN1CCN(CCCNC(=O)c2ccc(F)cc2)CC1)c1ccc(F)cc1 | 1 | 2 | 9 | -1 | 5 | 1
O=C(OCc1cn([C@H]2CN(C(=O)c3cccs3)[C@@H](c3ccc(Cl)cc3)C[C@@H]2O)nn1)c1ccccc1 | 0 | 10 | -8 | 1 | -1 | nt
O=C(Nc1ccc2oc(-c3cccnc3)nc2c1)c1ccc([N+](=O)[O-])o1 | -1 | 8 | -4 | 11* | 10 | 2
O=C(CSc1nnc(-c2ccccc2)o1)NC(=O)Cc1ccccc1 | 12 | -12 | -7 | 4 | -6 | 0
O=C(Cc1c(Cl)cccc1Cl)OCC(=O)N1CCOCC1 | -10 | -11 | 6 | 13* | -3 | 3
CC(C)NC(=O)Cn1nnc(-c2ccccc2)c1COc1ccc2ccccc2c1 | 0 | 3 | 20 | nt | -6 | nt
COc1ccc(/C=C/C(=O)Nc2cc(C)nn2-c2nc3ccccc3[nH]2)cc1 | -1 | 3 | 3 | 16* | 0 | -1
Cc1nc2ccc(NC(=O)C3(C)CCCN(C(C)C)C3)cc2o1 (centres undefined) | 1 | -8 | 7 | nt | -2 | nt
Cc1ccc(NC(=O)[C@@H](CC(C)C)NC(=O)[C@@H]2Cc3ccccc3CN2)cc1 | 3 | 16 | 9 | 3 | -6 | nt
OC[C@@H]1CN(CCNc2ccccc2)C[C@H](n2cnc3c(NCc4ccncc4)ncnc32)O1 | -1 | -9 | -7 | nt | -3 | nt
CCCCCn1nc(C(=O)N(CCOC)c2c(N)n(CCCC)c(=O)[nH]c2=O)c2ccccc2c1=O | 1 | 4 | 13 | 13* | -8 | -2
CN(C(=O)c1cccc(NC(=O)Cc2ccc(NC(=O)C3CCN(C(=O)CCc4ccccc4)CC3)cc2)c1)C1CCCCC1 | 0 | -1 | 3 | 7.7* | 2 | 0
COc1cc(C2NC(=O)NC(C)=C2C(=O)OCc2ccc(C)cc2)cc(OC)c1OC (centres undefined) | -1 | 3 | 0 | -2 | -15 | nt
C[C@H]1CNCCN1c1ccc(N2CCS(=O)(=O)CC2)c(C#N)c1 | nt | 9 | nt | nt | -9 | nt
Cc1nn(C(=O)c2ccco2)c(C)c1Sc1ccc(Cl)cc1 | 0 | -6 | -4 | 2 | -12 | nt
CCOC(=O)Cn1c(COc2ccccc2OC)[n+](C)c2ccccc21 | -4 | 5 | 10 | -1 | 0 | nt
COc1ccc(S(=O)(=O)NC(C)C(=O)Nc2ccc3c(c2)OCCO3)cc1OC (centres undefined) | -7 | -3 | -3 | -4 | -1 | nt
COc1ccccc1C(=O)NCCC(=O)NCCC12CC3CC(CC(C3)C1)C2 | -24 | 2 | 20 | 11* | -16 | -6
SMILES | Granule exo inh | ARFGAP1 inh | CendR NRP1 mod | V-ATPase pHluor | ASAP1 GAP inh | V-ATPase pH SP
CC(C)c1ccc(Oc2cccc3c2S(=O)(=O)N([C@H](C)c2ccccc2)C[C@@H](COCc2ccccc2)O3)cc1 | nt | -3 | nt | nt | -2 | nt
CCc1ccc2[nH]c(C)c(CN3CCCCCC3)c(=O)c2c1 | -5 | 0 | 2 | -5 | -6 | nt
Oc1ccccc1C1CCCCC1c1ccccc1 (centres undefined) | 13 | -3 | 11 | 0 | 10 | nt
Cc1cccn2c(=O)c(/C=C(\C#N)C(=O)NC3CCS(=O)(=O)C3)c(N3CCC(C)CC3)nc12 (centres undefined) | 1 | 10 | -13 | 15* | -7 | -1
CCOC(=O)N[C@@H](Cc1cccnc1)C(=O)N1CCC[C@H]1C(=O)NC1CCCC1 | nt | 1 | nt | nt | -5 | nt
COc1cccc(/C=C/C(=O)Nc2cc(S(=O)(=O)N3CCOCC3)ccc2OC)c1 | 0 | 6 | 6 | 12* | 1 | 1
O=C(O)c1cc(NC(=O)c2ccc3c(c2)C(=O)N(Cc2ccccc2)C3=O)cc(C(=O)O)c1 | 3 | -1 | -30 | 7.6* | -7 | -2
CCOC(=O)C1=C(C)NC(C)=C(C(=O)OCC)C1C(=O)OCC(=O)N1CCc2ccccc2C1 | -2 | -6 | -13 | 12* | -4 | -2
COc1ccc2c(=O)cc(-c3ccccc3F)oc2c1 | 3 | 0 | -9 | 5.7* | -1 | -1
O=C(c1cc(C2CCCCN2C(=O)CCCc2ccccc2)on1)N1CCOCC1 (centres undefined) | -3 | -4 | -14 | nt | -6 | nt
CCOC(=O)CCCNC(=O)COC(=O)CCC(=O)c1ccc(F)cc1 | 2 | -2 | 2 | 1 | 2 | -3
O=C(c1ccc(C(F)(F)F)cc1)N1CCC(=O)N([C@H](COCc2ccc(C(F)(F)F)cc2)Cc2ccccc2)CC1 | 10 | -9 | -12 | nt | 3 | nt
CCOC(=O)c1c(N)sc(C(=O)N(C)C)c1C | 2 | 4 | -4 | 15* | -1 | -1
Cc1ccccc1-c1cccc2[nH]c3c(c12)CCN1C(=O)[C@H]2[C@H](C)ON(C)[C@H]2C[C@@H]31 | nt | 8 | nt | nt | -4 | nt
O=C(CCC(=O)c1ccc(F)cc1)NCC1(N2CCCCC2)CCCCC1 | -3 | 10 | -8 | -1 | 23 | -2
CN(CC(=O)Nc1ccc(F)cc1[N+](=O)[O-])Cc1ccccc1 | -8 | 6 | 6 | 7.9* | 3 | 0
O=C(Nc1ccccc1OC(F)F)c1ccccc1 | -4 | -8 | -11 | 11* | 1 | 3
CCCS(=O)(=O)NC(=O)C1(C)CCN(C(=O)c2c(F)cccc2F)C1 (centres undefined) | 6 | 7 | -9 | nt | 9 | nt
COc1ccc(NC(=O)CN(c2ccccc2F)S(=O)(=O)c2ccc(C)cc2)c(OC)c1 | 15 | -8 | 12 | 3 | -11 | nt
COc1ccc(NS(=O)(=O)c2ccc(C(=O)N3CCN(c4ccc(F)cc4)CC3)cc2)cc1 | 7 | -2 | 2 | 2 | -5 | nt
COc1ccccc1N(CC(=O)NCCSCc1ccccc1)S(=O)(=O)c1ccccc1 | 7 | -9 | 2 | -1 | -1 | nt
